Laboratory results: ChEMBL document CHEMBL1933064, “Synthesis and evaluation of potential inhibitors of human and Escherichia coli histidine triad nucleotide binding proteins” (Bioorg Med Chem Lett, 2012)
The source made the active and inactive calls. No cut-off for these calls is given here.

Assays:
[1] = test system: Escherichia coli; test: Growth inhibition of Escherichia coli BW25113 at 100 uM after 40 hrs in presence of glucose as sole carbon source; format: functional, organism-based
[2] = Non-competitive inhibition of Escherichia coli HinT using tryptamine 5'-adenosine phosphoramidate as substrate compound pre-incubated for 30 secs prior substrate addition measured for 2 mins by Dixon plot analysis
How it was run: (§1)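 Phosphoramidase assay on fluorogenic tryptamine 5'-adenosine phosphoramidate (TpAd), ecHinT or hHint1 enzyme. Enzyme pre-incubated with inhibitor 30 s at 25 °C, then substrate added. Hydrolysis followed as fluorescence rise (excitation 280 nm, emission 360 nm) over 2 min. HEPES buffer pH 7.2, 25 °C; Ki derived from rates versus concentration.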

[3] = biological target: Adenosine 5'-monophosphoramidase HINT1 (Homo sapiens, UniProt P49773); test: Non-competitive inhibition of human HinT1 using tryptamine 5'-adenosine phosphoramidate as substrate compound pre-incubated for 30 secs prior substrate addition measured for 2 mins by Dixon plot analysis; how it was run: as §1
[4] = test system: Escherichia coli; test: Inhibition of HinT in Escherichia coli BW25113 assessed as impaired growth at 100 uM after 40 hrs in presence of D,L-alanine as sole carbon source

SMILES | Ki [3] | inhibition [4] | growth inhibition (GI) [1] | Ki [2]
Nc1nc2c(ncn2[C@@H]2O[C@H](COC(=O)NCCc3c[nH]c4ccccc34)[C@@H](O)[C@H]2O)c(=O)[nH]1 | 34 µM | Active | inactive | 42 µM
Nc1ncnc2c1ncn2[C@@H]1O[C@H](COC(=O)CCCc2c[nH]c3ccccc23)[C@@H](O)[C@H]1O | 457 µM |  |  | 393 µM
Cc1cn([C@H]2C[C@H](N=[N+]=[N-])[C@@H](COC(=O)NCCc3c[nH]c4ccccc34)O2)c(=O)[nH]c1=O | 715 µM |  |  | 565 µM
Nc1ncnc2c1ncn2[C@@H]1O[C@H](COC(=O)CCc2c[nH]c3ccccc23)[C@@H](O)[C@H]1O | 400 µM |  |  | 375 µM

Continued, in another order:

Ki [3] | inhibition [4] | SMILES | growth inhibition (GI) [1] | Ki [2]
103 µM | Active | Nc1ncnc2c1ncn2[C@@H]1O[C@H](COC(=O)NCCc2c[nH]c3ccccc23)[C@@H](O)[C@H]1O | inactive | 73 µM
139 µM | Active | Cc1cn([C@H]2C[C@H](N)[C@@H](COC(=O)NCCc3c[nH]c4ccccc34)O2)c(=O)[nH]c1=O | inactive | 122 µM
